In ChEMBL document CHEMBL1208778, “Synthesis and anti-cancer activity of chalcone linked imidazolones” (2010):

Legend:
Assay type in all cases: functional
NCI-H522 = assay: Growth inhibition of human NCI-H522 cells
Method in brief: (§1)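 Five-dose testing was run within the NCI (Bethesda) in vitro Anticancer Screen Program on a panel of 53 human tumour cell lines from nine cancer types. Growth inhibition is reported as GI50.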

OVCAR-5 = assay: Growth inhibition of human OVCAR5 cells; method in brief: as §1
SNB-19 = assay: Growth inhibition of human SNB19 cells
Method in brief: (§2)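 Compounds that passed a preliminary screen were tested at five doses in the NCI (Bethesda) in vitro Anticancer Screen Program against a 53-line human tumour panel spanning leukemia, lung, colon, CNS, melanoma, ovarian, renal, prostate and breast. Growth inhibition is reported as GI50.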

UO-31 = assay: Growth inhibition of human UO31 cells; method in brief: as §2
MCF7 [1] = assay: Cell cycle arrest in human MCF7 cells assessed as accumulation at G0 phase at 30 uM after 24 hrs by FACS analysis
Method in brief: (§3)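 MCF-7 cells were treated at 30 µM for 24 h alongside a DMSO control. Fractions in G0, G1, S and G2/M phases were measured by FACS, and values are means of three experiments.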

SF-539 = assay: Growth inhibition of human SF539 cells; method in brief: as §1
MDA-MB-435 = assay: Growth inhibition of human MDA-MB-435 cells; method in brief: as §1
BT-549 = assay: Growth inhibition of human BT549 cells; method in brief: as §1
SN12C = assay: Growth inhibition of human SN12C cells; method in brief: as §2
HCT-116 = assay: Growth inhibition of human HCT116 cells; method in brief: as §1
A498 = assay: Growth inhibition of human A498 cells; method in brief: as §1
OVCAR-3 = assay: Growth inhibition of human OVCAR-3 cells; method in brief: as §1
SK-MEL-28 = assay: Growth inhibition of human SK-MEL-28 cells; method in brief: as §1
KM12 = assay: Growth inhibition of human KM12 cells; method in brief: as §1
K562 = assay: Growth inhibition of human K562 cells; method in brief: as §1
786-0 = assay: Growth inhibition of human 786-0 cells; method in brief: as §1
T47D = assay: Growth inhibition of human T47D cells; method in brief: as §2
SK-MEL-2 = assay: Growth inhibition of human SK-MEL-2 cells; method in brief: as §1
LOX IMVI = assay: Growth inhibition of human LOXIMVI cells; method in brief: as §1
SK-MEL-5 = assay: Growth inhibition of human SK-MEL-5 cells; method in brief: as §1
MCF7 [2] = assay: Cell cycle arrest in human MCF7 cells assessed as accumulation at G2/M phase at 30 uM after 24 hrs by FACS analysis; method in brief: as §3
COLO 205 = assay: Growth inhibition of human COLO205 cells; method in brief: as §1
MCF7 [3] = assay: Cell cycle arrest in human MCF7 cells assessed as accumulation at G1 phase at 30 uM after 24 hrs by FACS analysis; method in brief: as §3
UACC-257 = assay: Growth inhibition of human UACC257 cells; method in brief: as §2
RXF 393 = assay: Growth inhibition of human RXF393 cells; method in brief: as §1
SK-OV-3 = assay: Growth inhibition of human SKOV3 cells; method in brief: as §2
[4] = Growth inhibition of human RPMI8266 cells; method in brief: as §1
MCF7 [5] = assay: Cell cycle arrest in human MCF7 cells assessed as accumulation at S phase at 30 uM after 24 hrs by FACS analysis; method in brief: as §3
MCF7 [6] = assay: Growth inhibition of human MCF7 cells; method in brief: as §1
NCI-H460 = assay: Growth inhibition of human NCI-H460 cells; method in brief: as §1
UACC-62 = assay: Growth inhibition of human UACC62 cells; method in brief: as §2
ACHN = assay: Growth inhibition of human ACHN cells; method in brief: as §1
HCC 2998 = assay: Growth inhibition of human HCC2998 cells; method in brief: as §1
PC-3 = assay: Growth inhibition of human PC3 cells; method in brief: as §1
SNB-75 = assay: Growth inhibition of human SNB75 cells; method in brief: as §2
NCI/ADR-RES = assay: Growth inhibition of human NCI/ADR-RES cells; method in brief: as §1
NCI-H23 = assay: Growth inhibition of human NCI-H23 cells; method in brief: as §1
MDA-MB-231 = assay: Growth inhibition of human MDA-MB-231 cells; method in brief: as §1
SW-620 = assay: Growth inhibition of human SW620 cells; method in brief: as §2
U-251 = assay: Growth inhibition of human U251 cells; method in brief: as §2
HCT-15 = assay: Growth inhibition of human HCT15 cells; method in brief: as §1
A549 = assay: Growth inhibition of human A549 cells; method in brief: as §1
NCI-H226 = assay: Growth inhibition of human NCI-H226 cells; method in brief: as §1
M14 = assay: Growth inhibition of human M14 cells; method in brief: as §1
OVCAR-8 = assay: Growth inhibition of human OVCAR8 cells; method in brief: as §1
HOP-62 = assay: Growth inhibition of human HOP62 cells; method in brief: as §1
HT-29 = assay: Growth inhibition of human HT-29 cells; method in brief: as §1
MCF7 [7] = assay: Cell cycle arrest in human MCF7 cells assessed as accumulation at G0 phase at 10 uM after 24 hrs by FACS analysis
Method in brief: (§4)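 MCF-7 breast carcinoma cells were exposed to 10 µM test compound for 24 h, with DMSO as the vehicle control. Cell-cycle distribution was read by FACS as the percentage of cells in G0, G1, S and G2/M.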

MCF7 [8] = assay: Cell cycle arrest in human MCF7 cells assessed as accumulation at S phase at 10 uM after 24 hrs by FACS analysis; method in brief: as §4
MCF7 [9] = assay: Cell cycle arrest in human MCF7 cells assessed as accumulation at G1 phase at 10 uM after 24 hrs by FACS analysis; method in brief: as §4
TK-10 = assay: Growth inhibition of human TK10 cells; method in brief: as §2
MCF7 [10] = assay: Cell cycle arrest in human MCF7 cells assessed as accumulation at G2/M phase at 10 uM after 24 hrs by FACS analysis; method in brief: as §4
Malme-3M = assay: Growth inhibition of human MALME-3M cells; method in brief: as §1
CAKI-1 = assay: Growth inhibition of human Caki1 cells; method in brief: as §1
HOP-92 = assay: Growth inhibition of human HOP92 cells; method in brief: as §1
SF-295 = assay: Growth inhibition of human SF295 cells; method in brief: as §1
NCI-H322M = assay: Growth inhibition of human NCI-H322M cells; method in brief: as §1
EKVX = assay: Growth inhibition of human EKVX cells; method in brief: as §1
OVCAR-4 = assay: Growth inhibition of human OVCAR4 cells; method in brief: as §1
SF-268 = assay: Growth inhibition of human SF268 cells; method in brief: as §1
[11] = Growth inhibition of human Hs 578T cells; method in brief: as §1

Work on `COc1cc(/C=C/C(=O)c2cccc(-n3cc(-c4ccccc4)[nH]c3=O)c2)cc(OC)c1OC` yielded a GI50 (NCI-H522) of 0.95 µM, a GI50 (OVCAR-5) of 1.88 µM and a GI50 (SNB-19) of 2.35 µM. For the same compound, the GI50 (UO-31) was 1.51 µM, the Activity (MCF7 [1]) was 52.34% and the GI50 (SF-539) was 1.68 µM. It also gave a GI50 (MDA-MB-435) of 1.2 µM, a GI50 (BT-549) of 1.93 µM and a GI50 (SN12C) of 2.09 µM. It also gave a GI50 (HCT-116) of 0.33 µM, a GI50 (A498) of 2.65 µM and a GI50 (OVCAR-3) of 1.23 µM. The GI50 (SK-MEL-28) was 1.74 µM, the GI50 (KM12) was 1.37 µM and the GI50 (K562) was 0.5 µM. The GI50 (786-0) was 1.38 µM, the GI50 (T47D) was 2.19 µM and the GI50 (SK-MEL-2) was 2.06 µM. For the same compound, the GI50 (LOX IMVI) was 0.48 µM, the GI50 (SK-MEL-5) was 1.4 µM and the Activity (MCF7 [2]) was 3.02%. The GI50 (COLO 205) was 1.51 µM, the Activity (MCF7 [3]) was 39.08% and the GI50 (UACC-257) was 1.52 µM. It also gave a GI50 (RXF 393) of 1.71 µM, a GI50 (SK-OV-3) of 3.27 µM and a GI50 [4] of 0.62 µM. It also gave an Activity (MCF7 [5]) of 5.6%, a GI50 (MCF7 [6]) of 0.31 µM and a GI50 (NCI-H460) of 1.4 µM. For the same compound, the GI50 (UACC-62) was 1.52 µM, the GI50 (ACHN) was 1.6 µM and the GI50 (HCC 2998) was 1.26 µM. The GI50 (PC-3) was 3.26 µM, the GI50 (SNB-75) was 4.47 µM and the GI50 (NCI/ADR-RES) was 1.1 µM. For the same compound, the GI50 (NCI-H23) was 1.43 µM, the GI50 (MDA-MB-231) was 2.17 µM and the GI50 (SW-620) was 0.39 µM. It also gave a GI50 (U-251) of 0.63 µM, a GI50 (HCT-15) of 1.13 µM and a GI50 (A549) of 4.03 µM. It also gave a GI50 (NCI-H226) of 14.6 µM, a GI50 (M14) of 1.35 µM and a GI50 (OVCAR-8) of 1.62 µM. For the same compound, the GI50 (HOP-62) was 4.12 µM, the GI50 (HT-29) was 0.66 µM and the Activity (MCF7 [7]) was 8.19%. For the same compound, the Activity (MCF7 [8]) was 17.5%, the Activity (MCF7 [9]) was 54.85% and the GI50 (TK-10) was 3.02 µM. It also gave an Activity (MCF7 [10]) of 19.46%, a GI50 (Malme-3M) of 1.31 µM and a GI50 (CAKI-1) of 1.75 µM. It also gave a GI50 (HOP-92) of 10.8 µM, a GI50 (SF-295) of 1.9 µM and a GI50 (NCI-H322M) of 2.02 µM. It also gave a GI50 (EKVX) of 2.3 µM, a GI50 (OVCAR-4) of 1.88 µM and a GI50 (SF-268) of 1.92 µM. It also gave a GI50 [11] of 3.41 µM.
